Bioassay records: PubChem BioAssay, several laboratories
The list is not random: actives were taken first. Their share in the collection is about 2.5%.
SMARCA2 act – SMARCA2 function activation, primary screen. activation, % at 9.1 µM. AID 652017. actives 1% (n = 370,000). MG213 cells, MMTV-luciferase reporter, dexamethasone, overnight; in the data active means activation above about 7.8%;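 further: 0% = vehicle wells and 100% = reference activator wells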
SR-BI HDL uptake – inhibitors of mouse SR-BI mediated HDL lipid uptake; Q61009; ldlA[mSR-BI] CHO cells, DiI-HDL uptake fluorescence, 3 h; inhibition, % at 12.5 µM; actives 0.96% (n = 320,000);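 active means mean replicate inhibition of at least 70% and a set share of replicates each scoring 70 or more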;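 further: 0% = median of neutral control wells and 100% = median of positive control wells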
Target sequence (Q61009 whole entry, looked up): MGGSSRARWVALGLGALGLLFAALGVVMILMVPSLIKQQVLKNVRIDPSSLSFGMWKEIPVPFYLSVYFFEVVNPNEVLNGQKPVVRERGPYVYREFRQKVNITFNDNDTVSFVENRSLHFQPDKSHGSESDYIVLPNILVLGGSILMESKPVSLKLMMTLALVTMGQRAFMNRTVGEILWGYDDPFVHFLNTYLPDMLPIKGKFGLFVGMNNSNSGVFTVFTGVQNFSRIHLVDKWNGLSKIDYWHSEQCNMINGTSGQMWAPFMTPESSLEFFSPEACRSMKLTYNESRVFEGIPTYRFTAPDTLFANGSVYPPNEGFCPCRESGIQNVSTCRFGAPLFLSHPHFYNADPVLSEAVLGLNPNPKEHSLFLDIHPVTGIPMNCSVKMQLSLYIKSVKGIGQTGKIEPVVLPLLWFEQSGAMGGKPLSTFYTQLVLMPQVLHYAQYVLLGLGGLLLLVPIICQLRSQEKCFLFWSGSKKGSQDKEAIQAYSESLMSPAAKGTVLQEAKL
Vif inh – HIV Vif inhibition. HEK293T cells, Vif self-association by quenched fluorescence, imaging, 24 h. inhibition, % at 7.49 µM. actives 0.35% (n = 340,000). AID 602346; in the data active means inhibition above about 50%, passing the limit was not always enough
H9c2 TAG inh – inhibitors of triacylglycerol accumulation. H9c2 cells, Nile Red lipid (TAG) fluorescence; cells loaded with 200 µM oleic acid. inhibition, % at 12.5 µM. actives 0.66% (n = 230,000). AID 651582;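 active means pattern-corrected inhibition of lipid staining of at least 50% with the nuclear-stain viability signal not falling by more than 50%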;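 further: 0% = DMSO wells and 100% = triacsin C control wells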
SR-BI uptake up – enhances SR-BI lipid uptake from DiI-HDL. AID 504775. activation, % at 12.5 µM. CHO ldlA[mSR-BI] cells, DiI-HDL uptake fluorescence, 3 h; 100 = double the neutral-control signal. actives 0.096% (n = 320,000);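 active means mean replicate activation of at least 60% and every replicate at or above 60%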;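 further: 0% = median plate neutral-control signal and 100% = twice that signal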
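Assay system: CHO ldlA[mSR-BI] cells, LDL receptor-null, SR-BI overexpressing; medium: Ham's F12 with 0.5% BSA, HEPES 25 mM, pH 7.4; also added: DiI-HDL 10 µg/mL; timing: 3 h uptake period with compound, 37 °C; signal: DiI fluorescence, bottom read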
The depositor's hits bear a star; ? = inconclusive; nt = not tested or not shown.

SMILES	SMARCA2 act	SR-BI HDL uptake	Vif inh	H9c2 TAG inh	SR-BI uptake up
CCN(CC)C1Oc2cc3c(cc2C(c2cc(OC)c(OC)c(OC)c2)C1C)OCO3 (stereo unspecified)	-3.4	4.7	55.0*	31.7	-4.7
O=C(Nc1cccc(-c2csc(Nc3ccccc3)n2)c1)c1ccccc1	4.3	76.9*	-10.7	21.8	-76.9
CC(C)C(=O)N[C@H]1CCC2C3CC=C4C[C@@H](O)CC[C@]4(C)C3CC[C@@]21C (stereo partly specified)	-2.0	-37.3	2.2	-1.4	37.3
CCN(CC)c1ccc(/C=N/NC(=O)c2cccc(S(=O)(=O)Nc3ccccc3OC)c2)c(O)c1	-3.1	132.0*	-3.7	nt	-132.0
CCC(O)(c1ccc(NC(=O)OC(C)(C)C)cc1)c1cc(OC)cc(OC)c1 (stereo unspecified)	-4.3	nt	nt	nt	nt
O=C(Oc1ccccc1/C=C\C(=O)c1cc2ccccc2o1)c1cccc(F)c1	2.9	31.9	1.9	nt	-31.9
COc1ccc(Cn2c(SCc3cc(C)ccc3C)nc3cc(OC)c(OC)cc3c2=N)cc1	-2.8	-1.8	-5.2	112.4*	1.8
O=C(NC(=S)NNC(=O)c1ccccc1O)c1ccc(F)cc1	0.8	125.3*	-3.3	7.0	-125.4
CCCCCCCCN1C(=O)[C@@H](CC(=O)N2CCCC2)C[C@@]2(C(=O)OC)C1=C[C@H](C1CCCC1)O[C@@H]2C	-5.5	nt	nt	nt	nt
COc1ccc(NC(=O)c2cc(Cl)ccc2NC(=O)c2ccco2)c(OC)c1	-5.0	73.8*	23.0	40.4	-73.8
COc1ccc(NC(=O)c2ccccc2Cl)c(NC(=O)c2ccco2)c1	-0.4	14.7	-3.3	nt	-14.7
COc1ccc(N2CCN(CCNC(=O)Nc3ccc([N+](=O)[O-])cc3OC)CC2)cc1	-2.4	75.9*	8.1	nt	-75.9
COc1ccc(-c2csc(-c3cccnc3)n2)cc1C	2.5	54.1	114.8*	-12.4	-41.0
Cc1nn(-c2ccccc2)c(C)c1/C=N/NC(=O)c1cc(-c2ccccc2)n[nH]1	-0.3	59.9	nt	55.8*	-59.9
c1ccc(Cc2cnc(N3CCN(Cc4ccc5c(c4)OCCO5)CC3)nc2)cc1	-7.5	nt	nt	nt	nt
CN(Cc1ccccc1F)C(=O)Cn1c(-c2cncs2)nc2ccccc21	-1.2	nt	nt	nt	nt
CCCOc1cccc(C(=O)NC(=S)Nc2cccc(NC(=O)c3ccccc3Cl)c2)c1	-4.1	81.3*	-4.6	nt	-81.3
CC(C)CN1CN2CCc3ccccc3C2CS1(=O)=O (stereo unspecified)	1.1	nt	nt	nt	nt
O=C(C=Cc1ccccc1)c1cccs1	1.4	-0.2	3.6	7.2	0.2
COc1ccc(OCCCC(=O)Nc2ncn[nH]2)cc1	1.5	-20.4	51.0*	nt	20.4
O=C(Nc1ccc2c(c1)CN(Cc1ccc(CO)o1)CC2)c1ccc(C(F)(F)F)cc1	-0.5	54.4	-9.9	nt	-54.4
COC(=O)c1cc2c(c3c4cc(OC)ccc4n(S(=O)(=O)c4ccc(OC)cc4)c13)C(=O)N(Cc1ccc(N(C)C)cc1)C2	-1.6	nt	nt	nt	nt
COC(=O)C1=C(C(=O)OC)C2CCCC1C1N=NN(c3ccccc3)C21 (stereo unspecified)	3.8	nt	nt	nt	nt
Nc1nc(F)nc2c1ncn2[C@@H]1O[C@H](COP(=O)(O)O)[C@@H](O)[C@@H]1O	-5.2	nt	nt	nt	nt
Nc1ccc2nc(CCCCc3nc4ccccc4[nH]3)[nH]c2c1	-0.1	-2.0	0.1	nt	2.0
SMILES	SMARCA2 act	SR-BI HDL uptake	Vif inh	H9c2 TAG inh	SR-BI uptake up
COc1cc(NC(=O)c2ccccc2Cl)c(OC)cc1NC(=O)CN1CCCCC1	7.8*	-5.9	-1.3	-1.2	5.9
N=c1c(-c2nc3ccccc3[nH]2)cc(C(=O)c2cccs2)nn1-c1ccccc1	nt	61.8	3.6	28.2	-61.8
O=C1c2cc(S(=O)(=O)NCCO)ccc2-c2ccc(S(=O)(=O)NCCO)cc21	-1.6	1.3	5.6	3.7	-1.3
CCOc1cc(OCC)cc(C(=O)N2CCC[C@@H]2C(=O)N2CCC[C@H]2C(=O)NCc2ccccc2)c1	-2.0	nt	nt	nt	nt
COc1ccc(CN(CC(=O)NC2CCCC2)C(=O)CN2C(=O)COc3ccccc32)cc1	-1.1	-7.3	53.6*	nt	7.3
CC(C)(C)c1cc(CCC(=O)N2CCNCC2)c(C(C)(C)C)cc1O	-0.9	32.5	-13.6	55.2*	-32.5
C[C@H](CO)N1C[C@H](C)[C@@H](CN(C)Cc2ccccc2)Oc2c(NC(=O)Cc3ccccc3)cccc2C1=O	-0.1	35.2	1.3	30.5	-35.2
CCOc1cc(CNc2ccccc2)cc(Br)c1OCc1ccc(F)cc1	-4.0	73.7*	3.1	-121.4	-73.7
O=C(Nc1ccc(Cl)cc1)c1nc[nH]c1C(=O)NCCCCNC(=O)c1[nH]cnc1C(=O)Nc1ccc(Cl)cc1	2.1	8.7	-3.2	110.4*	2.8
CCc1ccc(OCCSc2nc3ccccc3n2CC(=O)O)cc1	1.0	-20.1	25.7	nt	20.1
CN(C)C(=O)c1cn(-c2ccccc2)nc1-c1cccc([N+](=O)[O-])c1	-0.9	65.4	12.5	10.2	-65.4
COc1ccc(Cn2c(SCc3ccc(C)cc3)nc3cc(OC)c(OC)cc3c2=N)cc1Cl	9.2*	-0.2	3.8	nt	0.2
C#CCOCCOCCOCCNc1nc(N2CCN(C(=O)CCCCCCCCCCNC(=O)[C@H]([C@@H](C)CC)n3cc(CCCCCN)nn3)CC2)nc(N2CCN(C(=O)CCCCCCCCCCNC(=O)[C@H](CO)n3cc(CCCCCN)nn3)CC2)n1	nt	15.3	95.7*	18.1	-15.3
CCOCCCn1c(=NC(=O)c2ccco2)c(C(=O)OCC)cc2c(=O)n3cccc(C)c3nc21	7.8*	15.1	-3.4	5.5	-15.1
O=C(NC1CCCCC1)[C@@H]1CC=C[C@@H]2CCN(C3CCCCC3)C(=O)[C@@H]21	-0.8	-12.7	52.6*	nt	12.7
O=C(N/N=C/c1c[nH]c2ccccc12)c1ccccc1	-1.5	2.3	?	14.3	-2.3
C=CC[n+]1c(/C=C2\C=Cc3cc(C)ccc3N2CC)ccc2ccccc21	-8.7	79.7*	-22.4	-6.3	-79.7
O=[N+]([O-])c1ccc(Nc2nc(N/N=C/c3cccc(F)c3)nc(N3CCCC3)n2)cc1	-1.0	34.0	-1.6	nt	-34.0
Cc1cccc(C(=O)O/N=C(\N)CS(=O)(=O)c2ccccc2)c1	1.2	-1.6	nt	17.6	1.6
CC1(C)C2CC[C@]3(C)C(CC=C4[C@@H]5C[C@@](C)(CO)[C@@H](O)C[C@]5(C(=O)O)CC[C@]43C)[C@@]2(C)CC[C@@H]1O (stereo partly specified)	nt	nt	67.3*	nt	nt
COC(=O)c1ccc2[nH]c(C)cc(=O)c2c1	1.3	-17.2	-3.8	-0.9	17.2
Cn1c(NC(=O)c2cccc(Cn3cc(Cl)cn3)c2)nc2ccccc21	4.2	51.1	1.8	nt	-51.1
COc1cc2nc(N(CCCN(C)C)C(=O)c3ccc(S(=O)(=O)N4CCc5ccccc54)cc3)sc2cc1OC	3.2	13.6	50.3*	27.1	-13.6
CCCCCCC(=O)Nc1ccc(C(=O)N/N=C/c2cccnc2)cc1	-3.3	?	-16.3	9.5	-76.1
Cc1ccc(-c2n[nH]c(Cc3ccccc3)n2)cc1	7.9*	2.4	-3.2	nt	-2.4
COc1ccccc1CCNC(=O)c1cc(-c2ccncc2)nc2ccc(Br)cc12	-2.4	77.5*	9.8	13.9	-77.4
